pIC50: −log10 of the molar value. Converted amounts (≈) assume the structure as drawn.
Key:
[1] = AUC (0 to 4 hrs) in mouse at 200 mg/kg, po; type: ADME, organism-based; set-up: time < 4 hr, dose 200 mg/kg, route oral; settings: plasma
In short: (§1)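 Oral dosing to female mice, three per dose group, at 50 and 200 mg/kg in PEG400/water (70:30). Plasma levels of the parent drug were measured at 0.5, 1 and 4 h.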

[2] = Aqueous solubility at pH 5.8; type: physicochemical
[3] = Cmax in mouse at 200 mg/kg, po; type: ADME, organism-based; set-up: dose 200 mg/kg, route oral; settings: in vivo; in short: as §1
L2987 [4] = assay: Antitumor activity against human L2987 cells xenografted athymic mouse at 107 mg/kg/day, po after 14 days; type: functional; settings: L2987, 336 h, read-out: TGI
In short: (§2)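 L2987 non-small cell lung tumors were grown as xenografts in athymic mice. Once tumors were established at 80–100 mm³, animals were dosed orally once daily for 14 consecutive days. Tumor growth was followed through dosing, and activity was expressed as percent tumor growth inhibition (%TGI).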

Cytochrome P450 2D6 = Cytochrome P450 2D6 (Homo sapiens, UniProt P10635); assay: Inhibition of human CYP2D6; type: ADME
Cytochrome P450 1A2 = biological target: T1, Cytochrome P450 1A2 (Homo sapiens, UniProt P05177); assay: Inhibition of human CYP1A2; type: ADME
T1 sequence (P05177 whole entry): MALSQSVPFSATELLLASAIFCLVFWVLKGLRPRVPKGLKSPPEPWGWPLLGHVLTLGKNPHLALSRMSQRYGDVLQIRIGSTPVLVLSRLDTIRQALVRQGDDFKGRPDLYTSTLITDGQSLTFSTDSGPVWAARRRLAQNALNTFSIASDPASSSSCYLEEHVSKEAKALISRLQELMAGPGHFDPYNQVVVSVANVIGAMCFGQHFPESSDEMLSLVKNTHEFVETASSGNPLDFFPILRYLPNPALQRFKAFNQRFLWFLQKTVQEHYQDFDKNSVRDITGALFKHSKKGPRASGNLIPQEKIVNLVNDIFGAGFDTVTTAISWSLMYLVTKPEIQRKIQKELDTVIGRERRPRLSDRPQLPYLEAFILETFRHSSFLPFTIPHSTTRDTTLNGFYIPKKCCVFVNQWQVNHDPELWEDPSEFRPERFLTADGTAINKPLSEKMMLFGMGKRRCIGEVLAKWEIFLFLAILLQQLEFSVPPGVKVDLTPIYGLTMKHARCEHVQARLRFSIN

Cytochrome P450 2C19 = Cytochrome P450 2C19 (Homo sapiens, UniProt P33261); assay: Inhibition of human CYP2C19; type: ADME
L2987 [5] = assay: Antitumor activity against human L2987 cells xenografted po dosed athymic mouse after 14 days; type: functional, organism-based; in short: as §2
[6] = Cmax in mouse at 50 mg/kg, po; type: ADME, organism-based; set-up: dose 50 mg/kg, route oral; settings: in vivo; in short: as §1
Cytochrome P450 2C9 = Cytochrome P450 2C9 (Homo sapiens, UniProt P11712); assay: Inhibition of human CYP2C9; type: ADME
L2987 [7] = assay: Antitumor activity against human L2987 cells xenografted athymic mouse at 80 mg/kg/day, po after 14 days; type: functional; settings: L2987, 336 h, read-out: TGI; in short: as §2
[8] = AUC (0 to 4 hrs) in mouse at 50 mg/kg, po; type: ADME, organism-based; set-up: time < 4 hr, dose 50 mg/kg, route oral; settings: plasma; in short: as §1
[9] = Aqueous solubility at pH 6.5; type: physicochemical
Cytochrome P450 3A4 [10] = biological target: T2, Cytochrome P450 3A4 (Homo sapiens, UniProt P08684); assay: Inhibition of human CYP3A4 using 7-benzyloxyresorufin; type: ADME
Cytochrome P450 3A4 [11] = biological target: T2, Cytochrome P450 3A4; assay: Inhibition of human CYP3A4 using 7-benzyl-trifluoromethyl coumarin; type: ADME
Mus musculus = assay: Ratio of AUC (0 to 4 hrs) in mouse plasma at 200 mg/kg, po to AUC (0 to 4 hrs) in mouse plasma at 50 mg/kg, po; type: ADME, organism-based; settings: in vivo; in short: as §1

Cytochrome P450 2C19, sequence (P33261 whole entry): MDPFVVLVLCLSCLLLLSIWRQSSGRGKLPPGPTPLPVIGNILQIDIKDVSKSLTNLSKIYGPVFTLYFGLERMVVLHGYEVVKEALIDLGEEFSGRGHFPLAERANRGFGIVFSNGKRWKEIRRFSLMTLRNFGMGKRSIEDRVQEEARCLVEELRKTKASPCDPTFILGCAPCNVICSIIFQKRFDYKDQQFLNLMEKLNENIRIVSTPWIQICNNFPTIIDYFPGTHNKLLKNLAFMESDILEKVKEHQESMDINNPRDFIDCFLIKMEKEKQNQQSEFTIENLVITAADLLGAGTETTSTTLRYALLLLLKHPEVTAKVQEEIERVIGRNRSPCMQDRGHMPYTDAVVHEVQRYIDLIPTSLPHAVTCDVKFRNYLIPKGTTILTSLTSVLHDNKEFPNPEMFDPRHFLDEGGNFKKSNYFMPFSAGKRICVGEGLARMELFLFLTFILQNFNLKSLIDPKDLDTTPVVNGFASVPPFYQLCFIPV
T2 sequence (P08684 whole entry): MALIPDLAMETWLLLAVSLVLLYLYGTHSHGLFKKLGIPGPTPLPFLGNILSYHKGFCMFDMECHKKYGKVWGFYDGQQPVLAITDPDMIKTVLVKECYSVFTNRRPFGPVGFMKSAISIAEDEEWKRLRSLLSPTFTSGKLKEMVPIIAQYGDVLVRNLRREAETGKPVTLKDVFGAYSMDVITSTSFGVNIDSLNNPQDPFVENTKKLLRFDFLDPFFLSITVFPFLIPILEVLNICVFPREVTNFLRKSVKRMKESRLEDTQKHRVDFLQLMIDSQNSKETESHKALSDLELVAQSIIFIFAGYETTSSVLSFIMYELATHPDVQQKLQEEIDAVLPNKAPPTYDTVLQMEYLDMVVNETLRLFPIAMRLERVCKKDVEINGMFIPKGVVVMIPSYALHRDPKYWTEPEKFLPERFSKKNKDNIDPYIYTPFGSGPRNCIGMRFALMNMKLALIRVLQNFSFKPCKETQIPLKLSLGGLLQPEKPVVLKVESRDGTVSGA
Cytochrome P450 2C9, sequence (P11712 whole entry): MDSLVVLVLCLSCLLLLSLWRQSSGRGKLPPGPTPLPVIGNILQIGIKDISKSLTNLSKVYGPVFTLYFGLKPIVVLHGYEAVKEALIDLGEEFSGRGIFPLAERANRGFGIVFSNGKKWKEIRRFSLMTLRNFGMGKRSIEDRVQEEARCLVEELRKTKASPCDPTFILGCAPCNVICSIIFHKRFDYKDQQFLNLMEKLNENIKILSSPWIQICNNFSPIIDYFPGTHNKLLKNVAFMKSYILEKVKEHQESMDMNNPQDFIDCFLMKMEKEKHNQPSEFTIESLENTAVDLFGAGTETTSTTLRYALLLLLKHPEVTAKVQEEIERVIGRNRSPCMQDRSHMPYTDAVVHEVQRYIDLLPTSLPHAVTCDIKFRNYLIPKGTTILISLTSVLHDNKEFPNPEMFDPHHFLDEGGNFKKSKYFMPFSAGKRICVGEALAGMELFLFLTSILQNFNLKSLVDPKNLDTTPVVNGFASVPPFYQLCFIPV
Cytochrome P450 2D6, sequence (P10635 whole entry): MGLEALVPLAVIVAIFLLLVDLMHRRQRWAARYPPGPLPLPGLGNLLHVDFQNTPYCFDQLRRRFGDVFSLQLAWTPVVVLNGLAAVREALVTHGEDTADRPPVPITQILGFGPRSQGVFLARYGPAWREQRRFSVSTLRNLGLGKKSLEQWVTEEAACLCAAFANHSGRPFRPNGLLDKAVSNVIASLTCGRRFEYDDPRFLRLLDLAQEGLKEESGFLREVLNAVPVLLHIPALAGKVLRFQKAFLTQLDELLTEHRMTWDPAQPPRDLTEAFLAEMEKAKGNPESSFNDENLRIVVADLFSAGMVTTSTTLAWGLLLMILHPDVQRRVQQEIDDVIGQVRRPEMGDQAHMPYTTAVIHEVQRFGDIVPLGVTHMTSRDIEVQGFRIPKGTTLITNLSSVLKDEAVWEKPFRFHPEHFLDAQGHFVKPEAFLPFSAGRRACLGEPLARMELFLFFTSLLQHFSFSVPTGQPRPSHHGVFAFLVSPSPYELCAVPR

SMILES	AUC(0-t) at 4 h [1]	solubility [2]	Cmax [3]	inhibition in vivo at 107 mg/kg/day (L2987 [4])	pIC50 (Cytochrome P450 2D6)	pIC50 (Cytochrome P450 1A2)	pIC50 (Cytochrome P450 2C19)	Activity (L2987 [5])	Cmax [6]	pIC50 (Cytochrome P450 2C9)	inhibition in vivo at 80 mg/kg/day (L2987 [7])	AUC(0-t) at 4 h [8]	solubility [9]	pIC50 (Cytochrome P450 3A4 [10])	pIC50 (Cytochrome P450 3A4 [11])	Ratio (Mus musculus)
Cc1cc2c(F)c(Oc3ncnn4cc(OC[C@@H](C)OC(=O)C(C)N)c(C)c34)ccc2[nH]1 (single isomer, unassigned; 8)	276 µM·h	73 mg/mL (≈ 165 mM)	78 µM	97%	4.62	< 4.40	5.68	Dose-dependent effect	21 µM	5.01	85%	69 µM·h	–	–	–	–
Cc1cc2c(F)c(Oc3ncnn4cc(OC[C@@H](C)O)c(C)c34)ccc2[nH]1 [BRIVANIB]	52 µM·h	–	14 µM	–	< 4.40	< 4.40	< 4.40	–	12 µM	< 4.40	–	45 µM·h	< 0.001 mg/mL	–	–	–
Cc1cc2c(F)c(Oc3ncnn4cc(OC[C@@H](C)OC(=O)C(N)CC(C)C)c(C)c34)ccc2[nH]1 (single isomer, unassigned)	451 µM·h	–	152 µM	–	4.62	4.47	5.74	–	31 µM	5.57	–	113 µM·h	–	6.43	7.02	4
Cc1cc2c(F)c(Oc3ncnn4cc(OC[C@@H](C)OC(=O)C(C)(C)N)c(C)c34)ccc2[nH]1	213 µM·h	–	66 µM	–	–	–	–	–	15 µM	–	–	46 µM·h	–	–	–	4.6
Cc1cc2c(F)c(Oc3ncnn4cc(OC[C@@H](C)OC(=O)CN)c(C)c34)ccc2[nH]1	303 µM·h	–	126 µM	–	4.92	5.43	6.80	–	21 µM	7.20	–	69 µM·h	–	6.51	6.80	4.4
